Experimental data: ChEMBL document CHEMBL1143844, “Biochemical studies on the mechanism of human immunodeficiency virus type 1 reverse transcriptase resistance to 1-(beta-D-dioxolane)thymine triphosphate” (Antimicrob Agents Chemother, 2007)
pIC50: −log10 of the molar value.

Assays:
[1] = Inhibition of HIV1 LAI reverse transcriptase 65R mutant by heteropolymeric DNA polymerase assay; set-up: species or system Human immunodeficiency virus 1
Summary of the method: (§1)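 Purified p66/p51 HIV-1 RT, or p66 homodimer for 65R, at 30–100 pM (about 1.5–4.5 mU/well). Plate-bound 18-mer DNA primer on a 50-base 5′-A12-(GTCA)5-3′ DNA template. dATP, dGTP, dCTP and BrdUTP at 1.0 μM each, no ATP. Buffer: HEPES 50 mM pH 7.3, 10 mM MgCl2. Incubation 180 min at 33°C, NaOH dehybridization, anti-BrdU-AP tracer, A405. IC50 from seven inhibitor concentrations, at least two experiments in duplicate.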

[2] = Inhibition of HIV1 reverse transcriptase 41L/69S-SG/184V/210W/215Y mutant in presence of 5 mM ATP by heteropolymeric DNA polymerase assay; set-up: species or system Human immunodeficiency virus 1
Summary of the method: (§2)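 Heteropolymeric DNA polymerase assay with ATP added at 5 mM. Purified HIV-1 RT at 30–100 pM acts on a plate-bound DNA primer with a 5′-A12-(GTCA)5-3′ template. dATP, dGTP, dCTP and BrdUTP at 1.0 μM each. Incubation 180 min at 33°C. BrdUMP incorporation read via anti-BrdU-AP at 405 nm after NaOH dehybridization. IC50 from seven inhibitor concentrations, at least two experiments in duplicate.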

[3] = Inhibition of HIV1 reverse transcriptase wild type HXB2(a) by heteropolymeric DNA polymerase assay; set-up: species or system Human immunodeficiency virus 1
Summary of the method: (§3)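 Heteropolymeric assay without ATP: plate-bound 18-mer DNA primer (~110 nM) with 50-mer 5′-A12-(GTCA)5 template (190 nM). dATP, dGTP, dCTP and BrdUTP at 1.0 μM each, in HEPES 50 mM pH 7.3, MgCl2 10 mM. RT 30–100 pM, 33°C for 180 min, then NaOH dehybridization and anti-BrdU-AP tracer read at 405 nm. IC50 from seven triphosphate concentrations; two to four runs in duplicate.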

[4] = Inhibition of HIV1 reverse transcriptase 41L/67N/70R/184V/210W/215Y mutant in presence of 5 mM ATP by heteropolymeric DNA polymerase assay; set-up: species or system Human immunodeficiency virus 1; summary of the method: as §2
[5] = biological target: T1, Human immunodeficiency virus type 1 reverse transcriptase (Human immunodeficiency virus 1, UniProt Q72547); assay: Inhibition of HIV1 LAI reverse transcriptase wild type LAI by heteropolymeric DNA polymerase assay; summary of the method: as §3
[6] = biological target: T1, Human immunodeficiency virus type 1 reverse transcriptase; assay: Inhibition of HIV1 LAI reverse transcriptase wild type in presence of 5 mM ATP by heteropolymeric DNA polymerase assay
Summary of the method: (§4)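 Heteropolymeric DNA assay with 5 mM ATP added: immobilized 18-mer primer, 5′-A12-(GTCA)5 50-mer template, dATP/dGTP/dCTP/BrdUTP at 1.0 μM each, HEPES 50 mM pH 7.3, MgCl2 10 mM. RT 30–100 pM, incubated at 33°C for 180 min. NaOH strand separation, then anti-BrdU-AP detection at 405 nm. IC50 fitted from seven inhibitor concentrations; two to four runs in duplicate.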

[7] = Inhibition of HIV1 reverse transcriptase wild type HXB2(a) in presence of 5 mM ATP by heteropolymeric DNA polymerase assay; set-up: species or system Human immunodeficiency virus 1; summary of the method: as §4
[8] = Inhibition of HIV1 reverse transcriptase 75I/77L/116Y/151M/184V mutant by heteropolymeric DNA polymerase assay; set-up: species or system Human immunodeficiency virus 1; summary of the method: as §1
[9] = Inhibition of HIV1 reverse transcriptase 41L/69S-SG/210W/215Y mutant by heteropolymeric DNA polymerase assay; set-up: species or system Human immunodeficiency virus 1; summary of the method: as §1
[10] = biological target: T1, Human immunodeficiency virus type 1 reverse transcriptase; assay: Inhibition of HIV1 pNL4-3 reverse transcriptase wild type pNL4-3 by heteropolymeric DNA polymerase assay; summary of the method: as §3
[11] = Inhibition of HIV1 reverse transcriptase 75I/77L/116Y/151M mutant by heteropolymeric DNA polymerase assay; set-up: species or system Human immunodeficiency virus 1; summary of the method: as §1
[12] = Inhibition of HIV1 reverse transcriptase 41L/67N/70R/184V/210W/215Y mutant by heteropolymeric DNA polymerase assay; set-up: species or system Human immunodeficiency virus 1; summary of the method: as §1
[13] = Inhibition of HIV1 reverse transcriptase 41L/69S-SG/184V/210W/215Y mutant by heteropolymeric DNA polymerase assay; set-up: species or system Human immunodeficiency virus 1; summary of the method: as §1
[14] = Inhibition of HIV1 reverse transcriptase 75I/77L/116Y/151M/184V mutant in presence of 5 mM ATP by heteropolymeric DNA polymerase assay; set-up: species or system Human immunodeficiency virus 1; summary of the method: as §2
[15] = Inhibition of HIV1 reverse transcriptase 184V mutant in presence of 5 mM ATP by heteropolymeric DNA polymerase assay; set-up: species or system Human immunodeficiency virus 1; summary of the method: as §2
[16] = biological target: T1, Human immunodeficiency virus type 1 reverse transcriptase; assay: Inhibition of HIV1 pNL4-3 reverse transcriptase wild type pNL4-3 in presence of 5 mM ATP by heteropolymeric DNA polymerase assay; summary of the method: as §4
[17] = Inhibition of HIV1 reverse transcriptase 75I/77L/116Y/151M mutant in presence of 5 mM ATP by heteropolymeric DNA polymerase assay; set-up: species or system Human immunodeficiency virus 1; summary of the method: as §2
[18] = Inhibition of HIV1 pNL4-3 reverse transcriptase 115F mutant in presence of 5 mM ATP by heteropolymeric DNA polymerase assay; set-up: species or system Human immunodeficiency virus 1; summary of the method: as §2
[19] = Inhibition of HIV1 reverse transcriptase 41L/67N/70R/210W/215Y mutant by heteropolymeric DNA polymerase assay; set-up: species or system Human immunodeficiency virus 1; summary of the method: as §1
[20] = Inhibition of HIV1 reverse transcriptase 41L/69S-SG/210W/215Y mutant in presence of 5 mM ATP by heteropolymeric DNA polymerase assay; set-up: species or system Human immunodeficiency virus 1; summary of the method: as §2
[21] = Inhibition of HIV1 pNL4-3 reverse transcriptase 115F mutant by heteropolymeric DNA polymerase assay; set-up: species or system Human immunodeficiency virus 1; summary of the method: as §1
[22] = Inhibition of HIV1 reverse transcriptase 184V mutant by heteropolymeric DNA polymerase assay; set-up: species or system Human immunodeficiency virus 1; summary of the method: as §1
[23] = Inhibition of HIV1 LAI reverse transcriptase 65R mutant in presence of 5 mM ATP by heteropolymeric DNA polymerase assay; set-up: species or system Human immunodeficiency virus 1; summary of the method: as §2

Row | SMILES | pIC50 [1] | pIC50 [2] | pIC50 [3] | pIC50 [4] | pIC50 [5] | pIC50 [6] | pIC50 [7] | pIC50 [8] | pIC50 [11] | pIC50 [12] | pIC50 [13] | pIC50 [14] | pIC50 [15] | pIC50 [17] | pIC50 [19] | pIC50 [20] | pIC50 [22] | pIC50 [23] | other results
1 | Nc1nc(=O)c2ncn([C@H]3C=C[C@@H](COP(=O)(O)OP(=O)(O)OP(=O)(O)O)C3)c2[nH]1 [CARBOVIR 5'-TRIPHOSPHATE, (-)-] | 5.30 | 5.19 | 5.96 | 5.35 | 6.17 | 6.05 | 5.82 | 4.27 | 5.18 | 5.57 | 5.47 | 4.74 | 5.08 | 4.96 | 6.05 | 5.29 | 5.26 | 5.26 | pIC50 [9]: 6.05; pIC50 [10]: 5.92; pIC50 [16]: 5.74; pIC50 [18]: 5.44; pIC50 [21]: 5.59
2 | Nc1nc2c(ncn2[C@H]2CO[C@@H](COP(=O)(O)OP(=O)(O)OP(=O)(O)O)O2)c(=O)[nH]1 | 6.21 | 6.59 | 6.92 | 6.72 | 6.74 | 6.70 | 6.82 | 5.14 | 5.60 | 6.85 | 6.85 | 5.62 | 6.70 | 5.92 | 6.96 | 6.47 | 6.70 | 5.89 | –
